Experimental data taken from ChEMBL document CHEMBL5505965 (Eur J Med Chem, 2024).
≈ marks a conversion by molar mass, not a printed value.

Legend:
[1] = Inhibition of NDM1 (unknown origin)
Escherichia coli [2] = assay: Synergistic anti-bacterial activity Escherichia coli E.cloni MP30-63 expressing blaNDM- gene assessed as decrease in meropenem MIC at 500 uM; format: functional
Escherichia coli [3] = assay: Synergistic anti-bacterial activity Escherichia coli E.cloni MP30-58 expressing blaIMP- gene assessed as fold reduction in meropenem MIC at 500 uM; format: functional
Escherichia coli [4] = assay: Synergistic anti-bacterial activity Escherichia coli E.cloni MP30-57 expressing blaVIM- gene assessed as decrease in meropenem MIC at 500 uM; format: functional
Escherichia coli [5] = assay: Synergistic anti-bacterial activity Escherichia coli E.cloni MP30-57 expressing blaVIM- gene assessed as fold reduction in meropenem MIC at 500 uM; format: functional
Escherichia coli [6] = assay: Synergistic anti-bacterial activity Escherichia coli E.cloni MP30-58 expressing blaIMP- gene assessed as decrease in meropenem MIC at 500 uM; format: functional
Escherichia coli [7] = assay: Synergistic anti-bacterial activity Escherichia coli E.cloni MP30-63 expressing blaNDM- gene assessed as fold reduction in meropenem MIC at 500 uM; format: functional
Escherichia coli [8] = assay: Anti-bacterial activity against Escherichia coli E.cloni MP30-57 expressing blaVIM- gene assessed as decrease in bacterial growth; format: functional
How it was run: (§1)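 Test compound held at a fixed 500 μM in E. coli producing the B1 metallo-β-lactamase (NDM-1, VIM-2 or IMP-26). Growth was checked with the compound alone and in combination with meropenem. Read-out was the meropenem MIC (mg/L) and its fold reduction.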

Escherichia coli [9] = assay: Anti-bacterial activity against Escherichia coli E.cloni MP30-63 expressing blaNDM- gene assessed as decrease in bacterial growth; format: functional; how it was run: as §1
Escherichia coli [10] = assay: Anti-bacterial activity against Escherichia coli E.cloni MP30-58expressing blaIMP- gene assessed as decrease in bacterial growth; format: functional; how it was run: as §1
Escherichia coli [11] = assay: Anti-bacterial activity against Escherichia coli E.cloni MP21-05 assessed as decrease in bacterial growth; format: functional

SMILES | IC50 [1] [µM] | further results
C[C@@H](CS)C(=O)N1CCC[C@H]1C(=O)O | > 500 | 
O=C(O)[C@@H]1CCCN1C(=O)[C@@H](CS)C(F)(F)F | 6.1 | MIC (Escherichia coli [2]): 4 µg/mL; fold change (FC) (Escherichia coli [3]): 8; MIC (Escherichia coli [4]): 0.06 µg/mL; fold change (FC) (Escherichia coli [5]): 8; MIC (Escherichia coli [6]): 0.25 µg/mL
O=C(O)[C@@H]1CCCN1C(=O)[C@H](CS)C(F)(F)F | 60 | 
O=C(CC(S)C(F)(F)F)Nc1ccccc1 (configuration not stated) | 22 | 
O=C(O)[C@H]1CCCN1C(=O)CC(S)C(F)(F)F (some centres not stated) | > 300 | 
O=C(O)[C@H]1CCCCN1C(=O)C(CS)C(F)(F)F (some centres not stated) | 3.2 | MIC (Escherichia coli [2]): 0.5 µg/mL; MIC (Escherichia coli [4]): 0.125 µg/mL; fold change (FC) (Escherichia coli [7]): 32; MIC (Escherichia coli [6]): 0.5 µg/mL
O=C(O)[C@@H]1CCCN1C(=O)C(CS)C(F)(F)F (some centres not stated) | 37 | 
O=C(NCc1ccccc1)[C@@H](CS)C(F)(F)F | 75 | 
O=C(Nc1ccccc1)C(CS)C(F)(F)F (configuration not stated) | 3.4 | 
O=C(CC(S)C(F)(F)F)Nc1ccc(C(=O)O)cc1 (configuration not stated) | 5.6 | 
O=C(O)[C@H]1CCCN1C(=O)[C@@H](CS)C(F)(F)F | 0.3 | MIC (Escherichia coli [2]): 4 µg/mL; MIC (Escherichia coli [4]): 0.25 µg/mL; MIC (Escherichia coli [6]): 4 µg/mL
O=C(O)[C@H]1CCCN1C(=O)[C@H](CS)C(F)(F)F | 4.5 | 
O=C(O)C1CCN(C(=O)C(CS)C(F)(F)F)CC1 (configuration not stated) | 2.2 | MIC (Escherichia coli [2]): 1 µg/mL; MIC (Escherichia coli [4]): 0.125 µg/mL; fold change (FC) (Escherichia coli [7]): 32; MIC (Escherichia coli [6]): 2 µg/mL
O=C(O)c1ccc(CNC(=O)C(CS)C(F)(F)F)cc1 (configuration not stated) | 65 | 
O=C(O)[C@@H]1CCCN1C(=O)CC(S)C(F)(F)F (some centres not stated) | > 300 | 
O=C(CC(S)C(F)(F)F)NCc1ccccc1 (configuration not stated) | > 300 | 
O=C(CC(S)C(F)(F)F)NCc1ccc(C(=O)O)cc1 (configuration not stated) | > 300 | 
O=C(O)C1CCN(C(=O)CC(S)C(F)(F)F)CC1 (configuration not stated) | > 300 | 
O=C(NCc1ccccc1)[C@H](CS)C(F)(F)F | 10 | 
O=C(O)[C@H]1CCCCN1C(=O)CC(S)C(F)(F)F (some centres not stated) | 145 | 
C[C@@H](CS)C(=O)N1CCC[C@@H]1C(=O)O | 64 | 
O=C(NCc1ccccc1)C(CS)C(F)(F)F (racemic) | 20 | 
C[C@@H](O)[C@H]1C(=O)N2C(C(=O)O)=C(S[C@@H]3CN[C@H](C(=O)N(C)C)C3)[C@H](C)[C@H]12 [MEROPENEM] |  | MIC (Escherichia coli [8]): 0.5 µg/mL (≈ 1.3 µM); MIC (Escherichia coli [9]): 32 µg/mL (≈ 83.4 µM); MIC (Escherichia coli [10]): 2 µg/mL (≈ 5.22 µM); MIC (Escherichia coli [11]): 0.03 µg/mL (≈ 0.0782 µM)
